{"source": "ChEMBL document CHEMBL4627381", "about": "“Licochalcone A Selectively Resensitizes ABCG2-Overexpressing Multidrug-Resistant Cancer Cells to Chemotherapeutic Drugs” (J Nat Prod, 2020)", "key": {"[1]": {"molecular_target": "T1, Broad substrate specificity ATP-binding cassette transporter ABCG2 (Homo sapiens, UniProt Q9UNQ0)", "T1 sequence (Q9UNQ0 whole entry)": "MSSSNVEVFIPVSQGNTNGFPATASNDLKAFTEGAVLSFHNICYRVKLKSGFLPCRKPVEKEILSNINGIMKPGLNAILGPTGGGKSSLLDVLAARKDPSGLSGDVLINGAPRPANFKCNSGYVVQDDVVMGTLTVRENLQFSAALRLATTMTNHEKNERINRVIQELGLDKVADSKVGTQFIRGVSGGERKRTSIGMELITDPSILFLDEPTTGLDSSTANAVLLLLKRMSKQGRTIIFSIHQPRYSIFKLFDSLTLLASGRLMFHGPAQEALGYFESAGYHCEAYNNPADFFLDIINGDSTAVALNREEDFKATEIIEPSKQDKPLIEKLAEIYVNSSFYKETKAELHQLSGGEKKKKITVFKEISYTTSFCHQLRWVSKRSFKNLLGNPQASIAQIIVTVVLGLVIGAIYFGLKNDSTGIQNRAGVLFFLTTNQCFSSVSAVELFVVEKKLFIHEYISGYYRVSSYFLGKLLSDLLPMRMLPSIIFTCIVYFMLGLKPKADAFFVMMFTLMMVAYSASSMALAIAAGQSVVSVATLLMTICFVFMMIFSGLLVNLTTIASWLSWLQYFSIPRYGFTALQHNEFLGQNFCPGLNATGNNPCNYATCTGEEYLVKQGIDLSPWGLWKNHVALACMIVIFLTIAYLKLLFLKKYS", "experiment": "Reversal of human ABCG2-mediated multidrug resistance in HEK293/R482 cells assessed as fold change in mitoxantrone IC50 at 2 uM after 72 hrs by CCK8 assay relative to mitoxantrone IC50", "format": "cell-based", "in_short": "(§1)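 Cells were seeded at 5000/well for 24 h, then given colchicine, etoposide, mitoxantrone or topotecan ± non-toxic modulator (0.5–3.0 μM) for 72 h, with DMSO up to 0.5%. IC50 came from fitted curves (mean ± SD, three experiments). Fold-reversal = IC50 without modulator ÷ IC50 with modulator.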"}, "[2]": {"molecular_target": "T1, Broad substrate specificity ATP-binding cassette transporter ABCG2", "experiment": "Reversal of human ABCG2-mediated multidrug resistance in HEK293/R482 cells assessed as fold change in mitoxantrone IC50 at 0.5 uM after 72 hrs by CCK8 assay relative to mitoxantrone IC50", "format": "cell-based", "in_short": "as §1"}, "S1-M1-80 [3]": {"test_system": "S1-M1-80", "experiment": "Potentiation of topotecan-induced apoptosis in human S1-M1-80 cells harboring ABCG2 (unknown origin) assessed as viable cells at 10 uM incubated for 48 hrs by annexin V/propidium iodide staining based flow cytometry (reference value: 90.6%)", "format": "functional", "settings": "S1-M1-80, 48 h, read-out: Activity"}, "S1-M1-80 [4]": {"test_system": "S1-M1-80", "experiment": "Induction of apoptosis in human S1-M1-80 cells harboring ABCG2 (unknown origin) assessed as late apoptotic cells at 10 uM incubated for 48 hrs by annexin V/propidium iodide staining based flow cytometry (reference value: 2.9%)", "format": "functional"}, "S1 [5]": {"test_system": "S1", "experiment": "Induction of apoptosis in human S1 cells assessed as necrotic cells at 10 uM incubated for 48 hrs in presence of topotecan by annexin V/propidium iodide staining based flow cytometry (reference value: 0.2%)", "format": "functional", "in_short": "(§2)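 S1 cells were exposed for 48 h to DMSO, 10 μM compound, 5 μM topotecan, or 5 μM topotecan plus 10 μM compound. They were then stained with 1.25 μg/mL annexin V–FITC and 0.1 mg/mL PI for 15 min at room temperature. 10000 cells per sample were analysed by flow cytometry; three independent experiments.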"}, "S1 [6]": {"test_system": "S1", "experiment": "Induction of apoptosis in human S1 cells assessed as late apoptotic cells at 10 uM incubated for 48 hrs by annexin V/propidium iodide staining based flow cytometry (reference value: 3.6%)", "format": "functional", "in_short": "as §2"}, "NCI-H460 [7]": {"test_system": "NCI-H460", "experiment": "Cytotoxicity against human H460 cells after 72 hrs by MTT assay", "format": "functional, cell-based", "settings": "NCI-H460, 72 h", "in_short": "(§3)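 Cells seeded at 5000/well, allowed 24 h, then exposed to a concentration series for 72 h at 37 °C in DMSO vehicle (up to 0.5% v/v). HEK293 lines were read with CCK-8 and cancer lines with MTT. IC50 was taken from fitted dose-response curves over at least three independent experiments. Lines were kept drug-free for 7 days before assay.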"}, "S1-M1-80 [8]": {"test_system": "S1-M1-80", "experiment": "Cytotoxicity against human S1-M1-80 cells harboring ABCG2 (unknown origin) after 72 hrs by MTT assay", "format": "functional, cell-based", "settings": "S1-M1-80, 72 h", "in_short": "as §3"}, "[9]": {"molecular_target": "T1, Broad substrate specificity ATP-binding cassette transporter ABCG2", "experiment": "Reversal of ABCG2 (unknown origin)-mediated multidrug resistance in human H460-MX20 cells assessed as fold change in mitoxantrone IC50 at 3 uM after 72 hrs by MTT assay relative to mitoxantrone IC50", "format": "cell-based", "in_short": "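Cells held drug-free 7 days, seeded at 5000 per well for 24 h, then exposed 72 h to mitoxantrone or topotecan dilutions with DMSO (≤0.5%), LCA 0.5–3.0 μM, or Ko143 1.0 μM. Viability was read by MTT. IC50 came from fitted dose-response curves of three independent experiments. Fold-reversal = IC50 without modulator divided by IC50 with modulator.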"}, "NCI-H460 [10]": {"test_system": "NCI-H460", "experiment": "Effect on mitoxantrone-induced cytotoxicity against human H460 cells assessed as change in mitoxantrone IC50 at 3 uM after 72 hrs by MTT assay relative to mitoxantrone IC50", "format": "functional", "in_short": "(§4)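 Parental S1 colon and H460 lung cancer cells were exposed for 72 h to a mitoxantrone or topotecan concentration series, with or without modulator at 0.5–3.0 μM, and read by MTT. Fold-reversal is IC50 without modulator divided by IC50 with modulator, taken from dose-response curves of three independent experiments.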"}, "[11]": {"molecular_target": "T1, Broad substrate specificity ATP-binding cassette transporter ABCG2", "experiment": "Reversal of ABCG2 (unknown origin)-mediated multidrug resistance in human S1-M1-80 cells assessed as fold-change in topotecan IC50 at 3 uM after 72 hrs by MTT assay relative to topotecan IC50", "format": "cell-based", "settings": "s1-m1-80, 72 h", "in_short": "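MTT readout in S1-M1-80 colon cancer cells (mitoxantrone-selected, held in 80 μM mitoxantrone, then drug-free 7 days before assay). Cells were seeded at 5000/well for 24 h, then given increasing mitoxantrone or topotecan with DMSO or non-toxic modulator for 72 h at 37 °C. IC50 came from fitted dose-response curves (at least three independent experiments). Fold-reversal = IC50 without modulator ÷ IC50 with modulator.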"}, "S1 [12]": {"test_system": "S1", "experiment": "Effect on topotecan-induced cytotoxicity against human S1 cells assessed as fold change in topotecan IC50 at 3 uM after 72 hrs by MTT assay relative to topotecan IC50", "format": "functional", "in_short": "as §4"}, "[13]": {"molecular_target": "T1, Broad substrate specificity ATP-binding cassette transporter ABCG2", "experiment": "Reversal of human ABCG2-mediated multidrug resistance in HEK293/R482 cells assessed as fold-change in topotecan IC50 at 3 uM after 72 hrs by CCK8 relative to topotecan IC50", "format": "cell-based", "in_short": "as §1"}, "[14]": {"molecular_target": "T1, Broad substrate specificity ATP-binding cassette transporter ABCG2", "experiment": "Reversal of human ABCG2-mediated multidrug resistance in HEK293/R482 cells assessed as fold-change in topotecan IC50 at 0.5 uM after 72 hrs by CCK8 relative to topotecan IC50", "format": "cell-based", "in_short": "as §1"}, "HEK293": {"test_system": "HEK293", "experiment": "Effect on mitoxantrone-induced cytotoxicity against HEK293 cells assessed as fold change in mitoxantrone IC50 at 3 uM after 72 hrs by CCK8 assay relative to mitoxantrone IC50", "format": "cell-based", "settings": "human, hek293, 72 h", "in_short": "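Reversal assay in parental pcDNA-HEK293 and transfected HEK293 lines (ABCB1 for colchicine, ABCC1 for etoposide, ABCG2 for mitoxantrone/topotecan). Substrate drug series was given with or without nontoxic modulator (0.5, 1.0, 2.0 or 3.0 μM) for 72 h, with a CCK-8 read-out. Fold-reversal is substrate IC50 without modulator divided by IC50 with modulator. Three independent experiments.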"}}}
{"smiles": "C=CC(C)(C)c1cc(/C=C/C(=O)c2ccc(O)cc2)c(OC)cc1O", "note": "[LICOAGROCHACONE A]", "values": [{"measurement": "fold change (FC)", "setting": "[1]", "value": 6.5}, {"measurement": "fold change (FC)", "setting": "[2]", "value": 2.7}, {"measurement": "viability at 10 µM", "setting": "S1-M1-80 [3]", "value": 67.8, "unit": "%"}, {"measurement": "Activity", "setting": "S1-M1-80 [4]", "value": 2.9, "unit": "%"}, {"measurement": "Activity", "setting": "S1 [5]", "value": 3, "unit": "%"}, {"measurement": "Activity", "setting": "S1 [6]", "value": 2.7, "unit": "%"}, {"measurement": "IC50", "setting": "NCI-H460 [7]", "value": "10 to 50", "unit": "µM"}, {"measurement": "IC50", "setting": "S1-M1-80 [8]", "value": "10 to 50", "unit": "µM"}, {"measurement": "fold change (FC)", "setting": "[9]", "value": 16.6}, {"measurement": "fold change (FC)", "setting": "NCI-H460 [10]", "value": 1.1}, {"measurement": "fold change (FC)", "setting": "[11]", "value": 32.7}, {"measurement": "fold change (FC)", "setting": "S1 [12]", "value": 0.9}, {"measurement": "fold change (FC)", "setting": "[13]", "value": 4.7}, {"measurement": "fold change (FC)", "setting": "[14]", "value": 2.2}, {"measurement": "fold change (FC)", "setting": "HEK293", "value": 1}]}
